Columns and labels:
[1] = test system: PC-3; assay: Cytotoxicity against human PC3 cells assessed as reduction in cell viability after 48 hrs by SRB assay; type: functional, cell-based; conditions: PC-3, 48 h
In short: (§1)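 SRB assay. Compounds active at 10 µM in the primary screen were retested at 1, 2.5 and 5 µM, and IC50 was calculated from these concentrations. The normal breast epithelial line fR2 was tested alongside the cancer lines.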

[2] = Selectivity index, ratio of IC50 for human FR2 cells to IC50 for human HCT116 cells; type: functional
In short: (§2)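 Selectivity index is the IC50 in normal breast epithelial fR2 cells divided by the IC50 in each cancer line. All IC50 values come from the SRB assay.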

[3] = test system: A549; assay: Growth inhibition of human A549 cells at 10 uM after 48 hrs by SRB assay relative to control; type: functional; conditions: A549, 48 h, read-out: GI
In short: (§3)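 Primary SRB screen of every compound at a single concentration of 10 µM. Growth inhibition is expressed relative to control.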

[4] = Selectivity index, ratio of IC50 for human FR2 cells to IC50 for human A549 cells; type: functional; in short: as §2
[5] = test system: MIA PaCa-2; assay: Growth inhibition of human MIAPaCa2 at 10 uM after 48 hrs by SRB assay relative to control; type: functional; conditions: MIA PaCa-2, 48 h, read-out: GI; in short: as §3
[6] = test system: MCF7; assay: Cytotoxicity against human MCF7 cells assessed as reduction in cell viability after 48 hrs by SRB assay; type: functional, cell-based; conditions: MCF7, 48 h; in short: as §1
[7] = test system: PC-3; assay: Growth inhibition of human PC3 cells at 10 uM after 48 hrs by SRB assay relative to control; type: functional; conditions: PC-3, 48 h, read-out: GI; in short: as §3
[8] = test system: A549; assay: Cytotoxicity against human A549 cells assessed as reduction in cell viability after 48 hrs by SRB assay; type: functional, cell-based; conditions: A549, 48 h; in short: as §1
[9] = test system: HCT-116; assay: Growth inhibition of human HCT116 cells at 10 uM after 48 hrs by SRB assay relative to control; type: functional; conditions: HCT-116, 48 h, read-out: GI; in short: as §3
[10] = Cytotoxicity against human FR2 cells assessed as reduction in cell viability after 48 hrs by SRB assay; type: cell-based; conditions: FR2, 48 h; in short: as §1
[11] = test system: HCT-116; assay: Cytotoxicity against human HCT116 cells assessed as reduction in cell viability after 48 hrs by SRB assay; type: functional, cell-based; conditions: HCT-116, 48 h; in short: as §1
[12] = test system: MIA PaCa-2; assay: Cytotoxicity against human MIAPaCa2 cells assessed as reduction in cell viability after 48 hrs by SRB assay; type: functional, cell-based; conditions: MIA PaCa-2, 48 h; in short: as §1
[13] = test system: MCF7; assay: Growth inhibition of human MCF7 cells at 10 uM after 48 hrs by SRB assay relative to control; type: functional; conditions: MCF7, 48 h, read-out: GI; in short: as §3
[14] = Selectivity index, ratio of IC50 for human FR2 cells to IC50 for human MCF7 cells; type: functional; in short: as §2
[15] = Selectivity index, ratio of IC50 for human FR2 cells to IC50 for human PC3 cells; type: functional; in short: as §2

For `C=C(C)[C@@H]1CC[C@]2(C(=O)O)CC[C@]3(C)[C@H](CC[C@@H]4[C@@]5(C)C/C(=C\c6cc(Br)ccc6OC)[C@H](O)C(C)(C)[C@@H]5CC[C@]43C)[C@@H]12`, the IC50 [1] was over 10 µM, the “Ratio IC50” value [2] was 1.93 and the inhibition of growth at 10 µM [3] was 65%. For the same compound, the “Ratio IC50” value [4] was 3.76, the inhibition of growth at 10 µM [5] was 16% and the IC50 [6] was 5.2 µM. It also gave an inhibition of growth at 10 µM [7] of 7%, an IC50 [8] of 2.8 µM and an inhibition of growth at 10 µM [9] of 54%. It also gave an IC50 [10] of 10.5 µM, an IC50 [11] of 5.44 µM and an IC50 [12] of over 10 µM. For the same compound, the inhibition of growth at 10 µM [13] was 67% and the “Ratio IC50” value [14] was 2.025.

For `C=C(C)[C@@H]1CC[C@]2(C(=O)O)CC[C@]3(C)[C@H](CC[C@@H]4[C@@]5(C)C/C(=C\c6c(Cl)cccc6Cl)C(=O)C(C)(C)[C@@H]5CC[C@]43C)[C@@H]12`, the IC50 [1] was over 10 µM, the “Ratio IC50” value [2] was under 2.003 and the inhibition of growth at 10 µM [3] was 62%. The “Ratio IC50” value [4] was 2.359, the inhibition of growth at 10 µM [5] was 15% and the IC50 [6] was 9.07 µM. It also gave an inhibition of growth at 10 µM [7] of 25%, an IC50 [8] of 7.7 µM and an inhibition of growth at 10 µM [9] of 33%. The IC50 [10] was 18.2 µM, the IC50 [11] was over 10 µM and the IC50 [12] was over 10 µM. The inhibition of growth at 10 µM [13] was 54%.

In the case of `C=C(C)[C@@H]1CC[C@]2(C(=O)O)CC[C@]3(C)[C@H](CC[C@@H]4[C@@]5(C)C/C(=C\c6ccc(F)c(Br)c6)[C@H](O)C(C)(C)[C@@H]5CC[C@]43C)[C@@H]12`, the IC50 [1] is reported as over 10 µM, the “Ratio IC50” value [2] is reported as 3.064 and the inhibition of growth at 10 µM [3] is reported as 65%. For the same compound, the “Ratio IC50” value [4] was 5.253, the inhibition of growth at 10 µM [5] was 40% and the IC50 [6] was 6.4 µM. For the same compound, the inhibition of growth at 10 µM [7] was 31%, the IC50 [8] was 4.9 µM and the inhibition of growth at 10 µM [9] was 57%. For the same compound, the IC50 [10] was 25.7 µM, the IC50 [11] was 8.4 µM and the IC50 [12] was over 10 µM. The inhibition of growth at 10 µM [13] was 72% and the “Ratio IC50” value [14] was 4.021.

`C=C(C)[C@@H]1CC[C@]2(C(=O)O)CC[C@]3(C)[C@H](CC[C@@H]4[C@@]5(C)C/C(=C\c6ccc(Br)o6)[C@H](O)C(C)(C)[C@@H]5CC[C@]43C)[C@@H]12` gave an inhibition of growth at 10 µM [3] of 0%, an inhibition of growth at 10 µM [5] of 34% and an inhibition of growth at 10 µM [7] of 8%. For the same compound, the inhibition of growth at 10 µM [9] was 25% and the inhibition of growth at 10 µM [13] was 22%.

In the case of `C=C(C)[C@@H]1CC[C@]2(C(=O)O)CC[C@]3(C)[C@H](CC[C@@H]4[C@@]5(C)C/C(=C\c6cccc(Br)c6)C(=O)C(C)(C)[C@@H]5CC[C@]43C)[C@@H]12`, the IC50 [1] is reported as 8.7 µM, the “Ratio IC50” value [2] is reported as 3.44 and the inhibition of growth at 10 µM [3] is reported as 71%. The “Ratio IC50” value [4] was 5.55, the inhibition of growth at 10 µM [5] was 35% and the IC50 [6] was 5.2 µM. The inhibition of growth at 10 µM [7] was 56%, the “Ratio IC50” value [15] was 1.94 and the IC50 [8] was 3.04 µM. It also gave an inhibition of growth at 10 µM [9] of 57%, an IC50 [10] of 16.9 µM and an IC50 [11] of 4.9 µM. For the same compound, the IC50 [12] was over 10 µM, the inhibition of growth at 10 µM [13] was 56% and the “Ratio IC50” value [14] was 3.25.

For `C=C(C)[C@@H]1CC[C@]2(C(=O)O)CC[C@]3(C)[C@H](CC[C@@H]4[C@@]5(C)C/C(=C\c6cc(Br)ccc6OC)C(=O)C(C)(C)[C@@H]5CC[C@]43C)[C@@H]12`, the IC50 [1] was 7.1 µM, the “Ratio IC50” value [2] was 2.802 and the inhibition of growth at 10 µM [3] was 88%. For the same compound, the “Ratio IC50” value [4] was 7.705, the inhibition of growth at 10 µM [5] was 28% and the IC50 [6] was 6.3 µM. The inhibition of growth at 10 µM [7] was 81%, the “Ratio IC50” value [15] was 1.854 and the IC50 [8] was 1.7 µM. For the same compound, the inhibition of growth at 10 µM [9] was 92%, the IC50 [10] was 13.1 µM and the IC50 [11] was 4.7 µM. For the same compound, the IC50 [12] was over 10 µM, the inhibition of growth at 10 µM [13] was 85% and the “Ratio IC50” value [14] was 2.09.

With `C=C(C)[C@@H]1CC[C@]2(C(=O)O)CC[C@]3(C)[C@H](CC[C@@H]4[C@@]5(C)C/C(=C/C=C/c6ccccc6)[C@H](O)C(C)(C)[C@@H]5CC[C@]43C)[C@@H]12` the inhibition of growth at 10 µM [3] was 26%, the inhibition of growth at 10 µM [5] was 49% and the inhibition of growth at 10 µM [7] was 30%. For the same compound, the inhibition of growth at 10 µM [9] was 40% and the inhibition of growth at 10 µM [13] was 49%.

Reference: ChEMBL document CHEMBL4052644, “Synthesis of novel benzylidene analogues of betulinic acid as potent cytotoxic agents” (Eur J Med Chem, 2017)
